Screening results from PubChem.
MrgX1 antagonist: human MrgX1 receptor antagonism, primary screen; hit rate 1.3% among 310,000; MRGX1-HEK293 calcium flux, Fluo-4, BAM8-22 antagonism; stronger effect = lower value; B-score at 10 µM; Q96LB2; AID 588676;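 active = calcium-response B-score plate-corrected more than 3 library SD below zero, starting fluorescence within 5 deviations, no agonist response on first addition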;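 note: peak minus trough fluorescence over baseline after final BAM8-22 challenge near maximal dose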
Target sequence (Q96LB2 whole entry, looked up): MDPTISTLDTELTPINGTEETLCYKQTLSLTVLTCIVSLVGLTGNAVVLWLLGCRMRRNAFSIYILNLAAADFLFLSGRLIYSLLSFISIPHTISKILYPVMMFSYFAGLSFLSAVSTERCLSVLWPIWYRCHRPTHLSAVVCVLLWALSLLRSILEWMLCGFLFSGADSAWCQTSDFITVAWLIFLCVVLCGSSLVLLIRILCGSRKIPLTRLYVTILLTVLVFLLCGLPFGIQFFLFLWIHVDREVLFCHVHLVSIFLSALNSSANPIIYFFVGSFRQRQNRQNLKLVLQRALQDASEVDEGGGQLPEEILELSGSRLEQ
MrgX1 ag: human MrgX1 receptor agonism, primary screen. Q96LB2. MrgX1-HEK293 cells, Fluo-4 calcium fluorescence, agonist mode; stronger effect = higher value. B-score at 10 µM. hit rate 0.44% among 310,000;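 active = calcium response B-score plate-corrected fluorescence ratio at least 3 library SD, with starting fluorescence B-score inside 5 SD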
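Test system: HEK293 cells stably expressing human MrgX1 receptor; amount: 15,000 cells per well; doses: compound delivered in addition one of three; times: overnight plating before 1 h dye loading; detection: Fluo-4 NW calcium-flux fluorescence, kinetic read; read-out basis: B-scored fluorescence response ratio; controls: positive and negative controls per plate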
MrgX1 allo act: human MrgX1 positive allosteric modulation, primary screen; Q96LB2; MrgX1-HEK293, Fluo-4 calcium flux, FDSS; stronger effect = higher value; B-score at 10 µM; hit rate 0.63% among 310,000; AID 588675;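 active = plate-corrected calcium response at least 3 library SD above typical, normal starting fluorescence, not activating the receptor alone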;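 note: compound read alongside a low EC10 to EC30 dose of BAM8-22 agonist; peak minus trough fluorescence over baseline measured at the second addition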
RGS4 act: RGS4 potentiation or activation. B-score at 10 µM. hit rate 0.92% among 310,000. HEK293 M3R/inducible RGS4, carbachol calcium flux Fluo4; stronger effect = lower value;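 active = B-score of the integrated calcium signal more than 4 SD below the library mean, with starting fluorescence not abnormally high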;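 note: negative B-score means reduced calcium response which marks RGS4 activation or potentiation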
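test system = M3R-expressing HEK293 line, RGS4 induced by doxycycline | probe or stimulus = carbachol at ECmax as muscarinic agonist stimulus | timing = dye loading 30 min 37 °C, buffer rest 30 min RT | signal = calcium dye Fluo4 fluorescence | evaluation = B score from integrated fluorescence ratio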
RGS4 block: inhibitors of human RGS4; hit rate 0.45% among 310,000; HEK293 M3R/RGS4 inducible, Fluo-4 calcium flux; stronger effect = higher value; triggered by carbachol at its EC20; B-score at 10 µM; AID 463165;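 active = B-score, a plate-corrected calcium signal, over three deviations above library mean, with baseline fluorescence within five deviations of library mean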;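 note: RGS4 expression induced by doxycycline in cells with stable M3 receptor; B-score is computed from the integrated fluorescence ratio over baseline after carbachol; higher B-score means a larger calcium signal and so more RGS4 inhibition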
Target sequence (P49798 whole entry, looked up): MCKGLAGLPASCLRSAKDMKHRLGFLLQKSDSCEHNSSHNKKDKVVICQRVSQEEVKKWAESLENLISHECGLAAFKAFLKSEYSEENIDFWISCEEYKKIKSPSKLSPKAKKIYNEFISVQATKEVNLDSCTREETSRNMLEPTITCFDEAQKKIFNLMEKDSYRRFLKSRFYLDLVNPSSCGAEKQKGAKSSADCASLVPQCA
MrgX1 ag confirm: confirmation of human MrgX1 receptor agonists | activation, % at 10 µM | shares compounds with MrgX1 ag | hit rate 78% among 600 | MrgX1-HEK293, Fluo-4 calcium fluorescence, FDSS | AID 602412;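 active = calcium signal rise, corrected for plate position, at least 3 library SD high, with starting brightness within 5 such deviations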
HEK293 Ca flux: MrgX1 antagonist counter-screen hit in parental HEK293 cells; shares compounds with MrgX1 antagonist; Fluo-4 calcium fluorescence, FDSS; fluorescence ratio F(max-min)/F0 at 10 µM; hit rate 2% among 4,000;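 active = duplicate-averaged calcium fluorescence ratio at least three times the standard deviation of buffer wells, a nonspecific response in parental cells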
HEK293 Ca counter: MrgX1 allosteric activator counter-screen hit in parental HEK293 cells; fluorescence ratio F(max-min)/F0 at 10 µM; parental HEK293 calcium flux, Fluo-4 fluorescence ratio; stronger effect = higher value; shares compounds with MrgX1 antagonist; hit rate 0.4% among 4,000; AID 624114;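 active = calcium fluorescence ratio, averaged over duplicates, at least 3 SD of the buffer-well ratio, meaning a nonspecific response in receptor-free cells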;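 note: untransfected parental HEK293 lacking MrgX1 used as counterscreen for MrgX1 allosteric activators; fluorescence change taken during the second addition on a kinetic imager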
HEK293 Ca cntr2: activity in parental HEK293 cells lacking MrgX1 receptor. hit rate 8.7% among 4,000. fluorescence ratio F(max-min)/F0 at 10 µM. shares compounds with MrgX1 antagonist. Fluo-4 calcium fluorescence (FDSS); stronger effect = higher value;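 active = calcium fluorescence ratio at least three times the spread of buffer wells, meaning a non-specific response in parental cells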
* marks the source's active call; other numbers are inactive results; i = inactive; . = no result shown. In the library only some 3.5% were active in any assay of this set; here they are far more common.

SMILES | MrgX1 antagonist | MrgX1 ag | MrgX1 allo act | RGS4 act | RGS4 block | MrgX1 ag confirm | HEK293 Ca flux | HEK293 Ca counter | HEK293 Ca cntr2
COc1ccccc1-c1cc(C(F)(F)F)nc(S(C)(=O)=O)n1 | i | i | i | i | i | . | . | . | .
O=C(O)C1C(C(=O)Nc2ccc(Cl)cc2)C2C=CC1C21CC1 (stereo not given) | i | 32.1* | i | i | i | i | i | i | i
O=C1COc2ccc(S(=O)(=O)CCC(=O)NC3CCCCC3)cc2N1 | i | i | i | i | i | . | . | . | .
C=C(C)Cn1c(-c2ccccc2)nc2ccccc21 | i | 30.7* | i | i | i | 131.0%* | i | i | i
COc1ccccc1N=C1NC(=O)/C(=C/c2ccc(N(C)C)cc2)S1 | i | 65.4* | i | i | i | i | 0.217* | i | 128*
C/C(=N\NC(=S)NCc1ccccc1)c1ccccc1 | i | i | i | i | i | . | . | . | .
Cc1cc(C)cc(N/C(N)=N/c2nc(C)cc(C)n2)c1 | i | 32.8* | i | i | i | 131.8%* | i | i | i
COc1ccccc1/C=C1\Cc2ccccc2C1=O | i | i | i | i | i | . | . | . | .
O=C(COC(=O)c1nc(Cl)ccc1Cl)Nc1ccc2c(c1)OCO2 | i | 27.8* | i | i | i | i | i | i | i
CCC(=O)N1CCN(c2ccnc3cc(Cl)ccc23)CC1 | i | i | i | i | i | . | . | . | .
CO/N=C(\C(=O)O)c1csc(NN=C(C)C)n1 | i | i | i | i | i | . | . | . | .
COc1ccc(/C=C/C(O)=C2/C(=O)N(C)C3(C)CC2c2ccccc2O3)cc1 (stereo not given) | i | i | i | i | i | . | . | . | .
CCCCC(=O)NC(=S)NNC(=O)c1ccc(OC)cc1 | i | 97.8* | i | i | i | 578.3%* | i | i | 97.4*
Cc1ccc(-c2n[nH]c(Cc3ccccc3)n2)cc1 | i | 28.5* | i | i | i | 96.8%* | i | i | i
Cc1ccc(C(C)C)c(OCCNC(=S)Nc2cccc3ccccc23)c1 | i | i | i | i | i | . | . | . | .
CC(=O)Cc1nsc(NC(=O)c2oc(-c3ccccc3Cl)cc2C)n1 | i | 36.5* | i | i | i | 112.4%* | i | i | i
O=C1c2ccccc2NC(c2ccc(-c3ccc(Br)cc3)o2)N1O (stereo not given) | i | i | i | i | i | . | . | . | .
CCN(CC)c1ccc(C=C2C(=O)OC3(CCCC3)OC2=O)cc1 | i | 74.3* | i | i | i | 439.5%* | i | i | 110*
COc1ccc(NC(=O)[C@H](C)NC(=O)[C@@H]2Cc3ccccc3CN2C(=O)OC(C)(C)C)cc1 | i | i | i | i | i | . | . | . | .
COc1ccc(N=C(N)SCc2ccccn2)cc1 | i | 87* | i | i | i | 341.0%* | i | i | 91.7*
Cc1ccc(NC(=O)C2CCN(S(=O)(=O)c3cccnc3)CC2)cc1C | i | i | i | i | i | . | . | . | .
O=S(=O)(NCC1(N2CCOCC2)CCCCC1)c1ccc(Cl)cc1C(F)(F)F | i | 87.6* | i | i | i | 261.2%* | i | i | i
Cc1cc(C)nc(/N=C(\N)Nc2ccc(C(C)C)cc2)n1 | i | 32.5* | i | i | i | 118.8%* | i | i | i
Cc1ccc(-c2nc3c(Cl)cc(Cl)cc3c(=O)n2O)cc1 | i | 105* | i | i | i | 481.9%* | i | i | 104*
NC(=O)c1ccc(SCC(=O)NC2CCCCC2)c([N+](=O)[O-])c1 | i | i | i | i | i | . | . | . | .
SMILES | MrgX1 antagonist | MrgX1 ag | MrgX1 allo act | RGS4 act | RGS4 block | MrgX1 ag confirm | HEK293 Ca flux | HEK293 Ca counter | HEK293 Ca cntr2
NS(=O)(=O)c1ccc(N2N=C(c3ccccc3)CC2c2cccc(F)c2)cc1 (stereo not given) | i | i | i | i | i | . | . | . | .
O=S(=O)(Nc1cccc(-c2ccc3nncn3n2)c1)c1cccc(F)c1 | i | 36.7* | i | i | i | 177.0%* | i | i | i
O=c1c2cc(Cl)ccc2nc(-c2ccc([N+](=O)[O-])cc2)n1O | i | 72.4* | i | i | i | 269.6%* | i | i | 63.2*
CCOC(=O)c1ccc2c(c1)NCc1cccc(OC)c1O2 | i | 28.5* | i | i | i | i | i | i | i
Cc1ccc(-c2n[nH]c(=O)c3ccccc23)cc1S(=O)(=O)Nc1ccccc1 | i | 29.8* | i | i | i | 205.6%* | i | i | 45.1*
c1ccc(Sc2nc(N3CCCCC3)nc(N3CCCCC3)n2)nc1 | i | 35.1* | i | i | i | 210.9%* | i | i | 58.6*
CCOC(=O)c1cnc2c(OC)cccc2c1N1CC(C)CC(C)C1 (stereo not given) | i | 28* | i | i | i | i | i | i | i
COc1ccc(N=C2NC(=O)S/C2=C\c2ccc(N(C)C)cc2)cc1 | i | 26.5* | i | -7.19* | i | 230.3%* | i | i | 56.9*
COc1ccc(C2C=C(c3ccccc3)Nc3nnnn32)cc1 (stereo not given) | i | 32.6* | i | i | i | i | i | i | i
CC(=O)COc1cccc2ccc(/C=C/c3ccc(Br)s3)nc12 | i | 38.4* | i | i | i | 162.7%* | i | i | 48.9*
Cc1ccc(-c2ccc(CCC(=O)O)n2Cc2ccco2)cc1 | i | 30.5* | i | i | i | 128.6%* | i | i | i
Clc1ccc(-c2csc(N/N=C/c3ccco3)n2)cc1 | i | i | i | i | i | . | . | . | .
Cn1c(=O)c2[nH]c(C3CCCC3)nc2n(C)c1=O | i | 36* | i | i | i | i | i | i | i
CCOC(=O)Cc1csc(NC(=O)c2sc3nc4ccc(CC)cc4cc3c2N)n1 | i | i | i | i | i | . | . | . | .
Nc1nc2ccccc2n1CCOc1ccc(F)cc1 | i | 40.6* | i | i | i | 134.0%* | i | i | i
